Measurements from ChEMBL document CHEMBL2086296, “Synthesis of novel quinoline-2-one based chalcones of potential anti-tumor activity” (Eur J Med Chem, 2012).

What was measured:
NCI-H522 [1] = test: (§1) Cytotoxicity against human NCI-H522 cells after 24 hrs by SRB assay; assay type: functional; settings: NCI-H522, 24 h
How it was run: (§2)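 NCI 60-line screen. Cells in RPMI 1640 with 5% FBS and 2 mM L-glutamine, seeded at 5,000–40,000 cells/well by doubling time, then incubated 24 h at 37 °C, 5% CO2 before dosing. Time-zero plates fixed with TCA at drug addition. DMSO stocks diluted in medium with gentamicin to five concentrations, […]. Protein read by SRB staining. GI50, TGI and LC50 derived relative to control and time-zero.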

COLO 205 = test: Cytotoxicity against human COLO205 cells after 24 hrs by SRB assay; assay type: functional; settings: COLO 205, 24 h; how it was run: as §2
HT-29 = test: Cytotoxicity against human HT-29 cells after 24 hrs by SRB assay; assay type: functional; settings: HT-29, 24 h; how it was run: as §2
KM12 [2] = test: (§3) Cytotoxicity against human KM12 cells after 24 hrs by SRB assay; assay type: functional; settings: KM12, 24 h; how it was run: as §2
HCC 2998 = test: Cytotoxicity against human HCC2998 cells after 24 hrs by SRB assay; assay type: functional; settings: HCC 2998, 24 h; how it was run: as §2
SNB-75 = test: Cytotoxicity against human SNB75 cells after 24 hrs by SRB assay; assay type: functional; settings: SNB-75, 24 h
How it was run: (§4)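 NCI 60-cell screen. Cells are grown in RPMI 1640 with 5% FBS and 2 mM L-glutamine and seeded at 5,000–40,000 cells/well according to doubling time. They are preincubated 24 h at 37 °C in 5% CO2, and Tz plates are TCA-fixed at drug addition. Drug stock is in DMSO, diluted in medium with gentamicin, and tested at five concentrations (100, 10, 1.0, 0.1, […]). Protein is read by SRB staining. GI50, TGI and LC50 are derived relative to time-zero and control wells.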

SK-MEL-5 [3] = test: (§5) Cytotoxicity against human SK-MEL-5 cells after 24 hrs by SRB assay; assay type: functional; settings: SK-MEL-5, 24 h; how it was run: as §2
M14 [4] = test: (§6) Cytotoxicity against human M14 cells after 24 hrs by SRB assay; assay type: functional; settings: M14, 24 h; how it was run: as §2
NCI/ADR-RES = test: Cytotoxicity against human NCI/ADR-RES cells after 24 hrs by SRB assay; assay type: functional; how it was run: as §2
OVCAR-8 [5] = test: (§7) Cytotoxicity against human OVCAR8 cells after 24 hrs by SRB assay; assay type: functional; settings: OVCAR-8, 24 h; how it was run: as §2
OVCAR-5 = test: Cytotoxicity against human OVCAR5 cells after 24 hrs by SRB assay; assay type: functional; settings: OVCAR-5, 24 h; how it was run: as §2
TK-10 = test: Cytotoxicity against human TK10 cells after 24 hrs by SRB assay; assay type: functional; settings: TK-10, 24 h; how it was run: as §4
MDA-MB-231 [6] = test: (§8) Cytotoxicity against human MDA-MB-231 cells after 24 hrs by SRB assay; assay type: functional; settings: MDA-MB-231, 24 h; how it was run: as §2
BT-549 [7] = test: (§9) Cytotoxicity against human BT549 cells after 24 hrs by SRB assay; assay type: functional; settings: BT-549, 24 h; how it was run: as §2
T47D [8] = test: (§10) Cytotoxicity against human T47D cells after 24 hrs by SRB assay; assay type: functional; how it was run: as §4
CCRF-CEM = test: Cytotoxicity against human CCRF-CEM cells after 24 hrs by SRB assay; assay type: cell-based
How it was run: (§11)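 NCI 60-cell screen. Cells grown in RPMI 1640 with 5% FBS and 2 mM L-glutamine, seeded at 5,000–40,000 cells/well, preincubated 24 h at 37 °C in 5% CO2. Drug stock in DMSO, diluted in medium with gentamicin; five final concentrations, 100, 10, 1.0, 0.1 and […]. Time-zero plates were TCA-fixed. Protein read by SRB staining; GI50, TGI and LC50 taken relative to time-zero.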

HL-60 = test: Cytotoxicity against human HL60 cells after 24 hrs by SRB assay; assay type: cell-based; settings: hl-60, 24 h; how it was run: as §11
MOLT-4 = test: Cytotoxicity against human MOLT4 cells after 24 hrs by SRB assay; assay type: cell-based; settings: molt-4, 24 h; how it was run: as §11
NCI-H460 = test: Cytotoxicity against human NCI-H460 cells after 24 hrs by SRB assay; assay type: cell-based; settings: nci-h460, 24 h; how it was run: as §11
NCI-H522 [9] = test: as §1; assay type: cell-based; settings: nci-h522, 24 h; how it was run: as §11
KM12 [10] = test: as §3; assay type: cell-based; settings: km12, 24 h; how it was run: as §11
SW-620 = test: Cytotoxicity against human SW620 cells after 24 hrs by SRB assay; assay type: cell-based; settings: sw-620, 24 h
How it was run: (§12)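 NCI 60-cell-line screen: cells grown in RPMI 1640 with 5% FBS and 2 mM L-glutamine, seeded at 5,000–40,000 cells/well by doubling time, and preincubated 24 h at 37 °C in 5% CO2. Time-zero plates were TCA-fixed. DMSO stocks were diluted in medium with gentamicin to five concentrations (100, 10, 1.0, 0.1, […]). Protein was read by SRB, and GI50, TGI and LC50 were derived against time-zero.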

U-251 = test: Cytotoxicity against human U251 cells after 24 hrs by SRB assay; assay type: cell-based; settings: u-251, 24 h; how it was run: as §12
SNB-19 = test: Cytotoxicity against human SNB19 cells after 24 hrs by SRB assay; assay type: cell-based; settings: snb-19, 24 h; how it was run: as §12
LOX IMVI = test: Cytotoxicity against human LOXIMVI cells after 24 hrs by SRB assay; assay type: cell-based; how it was run: as §11
RPMI-8226 = test: Cytotoxicity against human RPMI8226 cells after 24 hrs by SRB assay; assay type: functional; settings: RPMI-8226, 24 h; how it was run: as §2
SR = test: Cytotoxicity against human SR cells after 24 hrs by SRB assay; assay type: functional; how it was run: as §4
SK-MEL-5 [11] = test: as §5; assay type: cell-based; settings: sk-mel-5, 24 h; how it was run: as §11
M14 [12] = test: as §6; assay type: cell-based; settings: m14, 24 h; how it was run: as §11
SK-MEL-28 = test: Cytotoxicity against human SK-MEL-28 cells after 24 hrs by SRB assay; assay type: cell-based; settings: sk-mel-28, 24 h; how it was run: as §11
OVCAR-8 [13] = test: as §7; assay type: cell-based; settings: ovcar-8, 24 h; how it was run: as §11
SN12C = test: Cytotoxicity against human SN12C cells after 24 hrs by SRB assay; assay type: cell-based; how it was run: as §12
MCF7 = test: Cytotoxicity against human MCF7 cells after 24 hrs by SRB assay; assay type: cell-based; settings: mcf7, 24 h; how it was run: as §11
MDA-MB-231 [14] = test: as §8; assay type: cell-based; settings: mda-mb-231, 24 h; how it was run: as §11
BT-549 [15] = test: as §9; assay type: cell-based; settings: bt-549, 24 h; how it was run: as §11
T47D [16] = test: as §10; assay type: cell-based; how it was run: as §12
SK-OV-3 [17] = test: (§13) Cytotoxicity against human SKOV3 cells after 24 hrs by SRB assay; assay type: functional; settings: SK-OV-3, 24 h; how it was run: as §2
SK-OV-3 [18] = test: as §13; assay type: cell-based; settings: sk-ov-3, 24 h; how it was run: as §12
786-0 = test: Cytotoxicity against human 786-0 cells after 24 hrs by SRB assay; assay type: cell-based; settings: 786-0, 24 h; how it was run: as §11

## O=C(/C=C/c1cc2ccccc2[nH]c1=O)c1ccc(O)cc1
NCI-H522 [1]
  GI50: 1.7 µM
  TGI: 3.29 µM
COLO 205
  GI50: 4.05 µM
  TGI: 19.7 µM
HT-29
  GI50: 3.61 µM
  TGI: 12.1 µM
KM12 [2]
  GI50: 1.89 µM
  TGI: 4.5 µM
HCC 2998
  GI50: 4.13 µM
  TGI: 22.3 µM
SNB-75
  GI50: 9.3 µM
  TGI: 23 µM
SK-MEL-5 [3]
  GI50: 3.98 µM
  TGI: 13.3 µM
M14 [4]
  GI50: 2.6 µM
  TGI: 6.57 µM
NCI/ADR-RES
  GI50: 2.9 µM
  TGI: > 100 µM
OVCAR-8 [5]
  GI50: 3.23 µM
  TGI: 21.1 µM
OVCAR-5
  GI50: 3.2 µM
  TGI: 12.8 µM
TK-10
  GI50: 3.81 µM
  TGI: 11.8 µM
MDA-MB-231 [6]
  GI50: 2.31 µM
  TGI: 15 µM
BT-549 [7]
  GI50: 1.95 µM
  TGI: 5.35 µM
T47D [8]
  GI50: 4.19 µM
  TGI: 20.4 µM
CCRF-CEM
  LC50: > 100 µM
HL-60
  LC50: > 100 µM
MOLT-4
  LC50: > 100 µM
NCI-H460
  LC50: > 100 µM
NCI-H522 [9]
  LC50: 6.36 µM
KM12 [10]
  LC50: 15.4 µM
SW-620
  LC50: > 100 µM
U-251
  LC50: 45.3 µM
SNB-19
  LC50: 50.6 µM
LOX IMVI
  LC50: > 100 µM
RPMI-8226
  GI50: 3.2 µM
  TGI: 24.8 µM
SR
  GI50: 1.66 µM
SK-MEL-5 [11]
  LC50: 37.3 µM
M14 [12]
  LC50: > 100 µM
SK-MEL-28
  LC50: 66.3 µM
OVCAR-8 [13]
  LC50: > 100 µM
SN12C
  LC50: > 100 µM
MCF7
  LC50: 82.9 µM
MDA-MB-231 [14]
  LC50: > 100 µM
BT-549 [15]
  LC50: > 100 µM
T47D [16]
  LC50: 79.6 µM

## O=C(/C=C/c1cc2ccccc2[nH]c1=O)/C=C/c1cc2ccccc2[nH]c1=O
NCI-H522 [1]
  GI50: 2.52 µM
COLO 205
  GI50: 2.89 µM
  TGI: > 100 µM
HT-29
  GI50: 0.483 µM
  TGI: 1.78 µM
KM12 [2]
  GI50: 0.494 µM
  TGI: 1.83 µM
HCC 2998
  GI50: 0.839 µM
  TGI: 2.22 µM
SK-MEL-5 [3]
  GI50: 5.63 µM
  TGI: > 100 µM
M14 [4]
  GI50: 0.393 µM
NCI/ADR-RES
  GI50: > 100 µM
  TGI: > 100 µM
OVCAR-8 [5]
  GI50: 2.6 µM
  TGI: > 100 µM
SK-OV-3 [17]
  GI50: 18.1 µM
  TGI: > 100 µM
TK-10
  GI50: 4.6 µM
  TGI: > 100 µM
MDA-MB-231 [6]
  GI50: 3.49 µM
  TGI: > 100 µM
BT-549 [7]
  GI50: 1.9 µM
  TGI: 6.15 µM
T47D [8]
  GI50: 3.27 µM
  TGI: > 100 µM
CCRF-CEM
  LC50: > 100 µM
HL-60
  LC50: > 100 µM
MOLT-4
  LC50: > 100 µM
NCI-H460
  LC50: > 100 µM
NCI-H522 [9]
  LC50: > 100 µM
KM12 [10]
  LC50: 5.12 µM
SW-620
  LC50: > 100 µM
U-251
  LC50: > 100 µM
SNB-19
  LC50: > 100 µM
RPMI-8226
  GI50: 0.341 µM
  TGI: > 100 µM
SR
  GI50: 1.14 µM
  TGI: > 100 µM
SK-MEL-5 [11]
  LC50: > 100 µM
M14 [12]
  LC50: > 100 µM
SK-MEL-28
  LC50: > 100 µM
OVCAR-8 [13]
  LC50: > 100 µM
SK-OV-3 [18]
  LC50: > 100 µM
SN12C
  LC50: > 100 µM
786-0
  LC50: > 100 µM
MCF7
  LC50: > 100 µM
MDA-MB-231 [14]
  LC50: > 100 µM
BT-549 [15]
  LC50: > 100 µM
T47D [16]
  LC50: > 100 µM
